Experimental data published in ChEMBL document CHEMBL1125163, “Evolution of a series of peptidoleukotriene antagonists: synthesis and structure-activity relationships of 1,6-disubstituted indoles and indazoles” (J Med Chem, 1990).

Tests used:
[1] = pKB value of the compound
Outline: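 Guinea pig tracheal strips at 37 °C in Krebs buffer. Cumulative LTE4 concentration-response curves were built in log increments, with responses expressed as % of the maximum to 30 µM carbachol. Antagonist was incubated 30 min before the curve, with vehicle on paired controls. EC50 came from linear regression. KB = [antagonist]/(dose ratio − 1) by the Furchgott method. One curve per tissue.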

Cavia porcellus [2] = species: Cavia porcellus; experiment: Percent inhibition of the LTE4- induced contraction of guinea pig tracheal spirals at concentration of 5 uM; format: functional; settings: Trachea
Outline: (§1)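 Guinea pig trachea cut into spiral strips, each trachea split into paired sections. Tissue bath at 37 °C in modified Krebs buffer gassed with 95% O2/5% CO2, 2 g resting tension, 60 min stabilization. After reproducible responses to 10 nM LTE4, compound was added for 10 min, then LTE4 challenge repeated. Percent inhibition is the 2nd vs 3rd response, adjusted by subtracting the vehicle-treated paired section. Paired t test, p < 0.05.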

[3] = Selectivity ratio of the compound; format: functional
Cavia porcellus [4] = species: Cavia porcellus; experiment: Percent inhibition of the LTE4- induced contraction of guinea pig tracheal spirals at the concentration of 0.5 uM; format: functional; settings: Trachea; outline: as §1
Cavia porcellus [5] = experiment: Percent protection was determined from the time delay to the onset of dyspnea compared to that of control guinea pig at a concentration of 100 uM/kg; format: functional
Outline: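 Conscious guinea pigs were pretreated ip with indomethacin (10 mg/kg) and propranolol (5 mg/kg). Compound was given orally in poly(ethylene glycol) 60 min before challenge with aerosolized 60 µM LTD4 for up to 5 min. End point was labored abdominal breathing, scored blind. % protection = (drug time − mean control time)/(max aerosol time − mean control time) × 100, with at least two vehicle animals per run.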

Cavia porcellus [6] = species: Cavia porcellus; experiment: Percent inhibition of the LTE4- induced contraction of guinea pig tracheal spirals at the concentration of 0.1 uM; format: functional; settings: Trachea; outline: as §1

Q: For `CCCCCC(=O)Nc1ccc2ccn(Cc3ccc(C(=O)O)cc3OC)c2c1`, which pKB [1] is on record?
A: The pKB was 6.

Q: What about the inhibition at 5 µM (Cavia porcellus [2]) of the same molecule?
A: The inhibition at 5 µM was 70%.

Q: What about the Selectivity ratio [3] of the same molecule?
A: The Selectivity ratio was 100.

Q: Which inhibition at 0.5 µM (Cavia porcellus [4]) does the source give for `CCCCOC(=O)Nc1ccc2ccn(Cc3ccc(C(=O)O)cc3OC)c2c1` here?
A: The inhibition at 0.5 µM was 54%.

Q: Which results are given for `COc1cc(C(=O)O)ccc1Cn1ccc2ccc(NC(=O)OC3CCCC3)cc21`?
A: Protection (Cavia porcellus [5]): 23%; inhibition at 0.1 µM (Cavia porcellus [6]): 61%
